Active and inactive are the calls of the source. The rule behind the calls is not given here.
Legend:
[1] = biological target: T1, Broad substrate specificity ATP-binding cassette transporter ABCG2 (Homo sapiens, UniProt Q9UNQ0); assay: Inhibition of BCRP in human MCF7/Topo cells assessed as mitoxantrone accumulation preincubated for 10 mins followed by mitoxantrone addition measured after 30 mins by fluorescence assay; assay type: cell-based
T1 sequence (Q9UNQ0 whole entry): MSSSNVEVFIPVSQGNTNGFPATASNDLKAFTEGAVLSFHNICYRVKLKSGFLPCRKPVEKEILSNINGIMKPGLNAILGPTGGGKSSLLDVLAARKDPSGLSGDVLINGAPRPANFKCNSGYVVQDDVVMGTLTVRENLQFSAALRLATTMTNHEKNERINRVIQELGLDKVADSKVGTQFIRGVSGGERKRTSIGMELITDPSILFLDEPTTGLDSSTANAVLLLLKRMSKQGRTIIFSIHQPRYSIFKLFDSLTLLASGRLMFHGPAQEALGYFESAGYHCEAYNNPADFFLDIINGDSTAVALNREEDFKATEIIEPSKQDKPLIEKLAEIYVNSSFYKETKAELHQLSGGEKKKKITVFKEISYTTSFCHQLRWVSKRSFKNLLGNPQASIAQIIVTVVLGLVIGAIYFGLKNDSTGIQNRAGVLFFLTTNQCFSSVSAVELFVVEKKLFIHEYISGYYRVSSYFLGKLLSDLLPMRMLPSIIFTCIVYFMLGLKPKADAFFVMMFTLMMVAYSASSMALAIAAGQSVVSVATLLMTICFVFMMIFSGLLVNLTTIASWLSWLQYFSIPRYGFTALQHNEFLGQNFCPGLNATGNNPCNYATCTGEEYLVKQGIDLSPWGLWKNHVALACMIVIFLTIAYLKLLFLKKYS
Outline: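 MCF-7/Topo breast cancer cells (BCRP-overexpressing) exposed to compounds at 0–100 µM, or fumitremorgin C 0.1–100 µM as reference inhibitor, for 30 min with mitoxantrone as fluorescent BCRP substrate. Mitoxantrone fluorescence taken as measure of inhibition; IC50 from dose–response curves; mean ± SD of three independent experiments.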

[2] = (§1) Growth inhibition of human HT-29 cells after 72 hrs by MTT assay; assay type: functional, cell-based; conditions: HT-29, 72 h
HT-29 = assay: as §1; assay type: functional, cell-based
[3] = (§2) Growth inhibition of human HCT116 cells after 72 hrs by MTT assay; assay type: functional, cell-based; conditions: HCT-116, 72 h
HCT-116 = assay: as §2; assay type: functional, cell-based
[4] = (§3) Growth inhibition of human 518A2 cells after 72 hrs by MTT assay; assay type: functional, cell-based; conditions: 518A2, 72 h
518A2 [5] = assay: as §3; assay type: functional, cell-based
[6] = (§4) Growth inhibition of human MCF7/Topo cells after 72 hrs by MTT assay; assay type: functional, cell-based
MCF7/Topo = assay: as §4; assay type: functional, cell-based
[7] = (§5) Growth inhibition of human PANC1 cells after 72 hrs by MTT assay; assay type: functional, cell-based; conditions: PANC-1, 72 h
PANC-1 = assay: as §5; assay type: functional, cell-based
[8] = (§6) Growth inhibition of human KB-V1/Vbl cells after 72 hrs by MTT assay; assay type: functional
KB-V1/Vbl = assay: as §6; assay type: functional
[9] = Cell cycle arrest in human HT-29 cells assessed as accumulation in G2/M phase at 15 uM after 24 hrs by propidium iodide staining based flow cytometry; assay type: functional
Outline: (§7)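 HT-29 colon carcinoma cells treated 24 h with 15 µM compound or DMSO (control); propidium iodide staining, flow cytometry for cell-cycle phase distribution and sub-G1 fraction. Means ± SD of three independent experiments.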

[10] = Cell cycle arrest in human HT-29 cells assessed as decrease in G1 phase at 15 uM after 24 hrs by propidium iodide staining based flow cytometry; assay type: functional; outline: as §7
[11] = biological target: ATP-dependent translocase ABCB1 (Homo sapiens, UniProt P08183); assay: Inhibition of P-gp in human KB-V1/Vbl cells assessed as calcein-AM accumulation preincubated for 15 mins followed by calcein-AM addition measured after 15 mins by fluorescence assay; assay type: cell-based
Sus scrofa = organism: Sus scrofa; assay: Inhibition of pig brain tubulin polymerization at 5 uM measured every 20 sec for 2 hrs by turbidimetric method
518A2 [12] = assay: Inhibition of tubulin polymerization in human 518A2 cells assessed as increase in detergent soluble tubulin heterodimers at 5 to 50 uM after 4 hrs by Western blot analysis; assay type: cell-based
Outline: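 518A2 melanoma cells treated 4 h with a range of concentrations; detergent-insoluble (polymeric tubulin) lysate fraction separated by centrifugation, run on SDS–PAGE, immunoblotted for alpha-tubulin (55 kDa); densitometry from at least two independent experiments (mean ± SD).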

P-gp (ABCB1) = P-gp (ABCB1) (Homo sapiens, UniProt P08183); assay: Potency index, ratio of verapamil IC50 to compound IC50 for P-gp in human KB-V1/Vbl cells; assay type: cell-based; conditions: read-out: Ratio IC50
518A2 [13] = assay: Binding affinity to tubulin in human 518A2 cells assessed as effect on F-actin cytoskeleton by measuring increase in stress fibres at 5 uM after 24 hrs by phalloidin 488/DAPI staining based fluorescence microscopic analysis; assay type: cell-based
Outline: (§8)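 518A2 melanoma cells treated 24 h at 10 µM or 5 µM; F-actin fluorescently stained and cytoskeletal organisation, including stress-fibre formation, compared with untreated controls by fluorescence microscopy.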

518A2 [14] = assay: Induction of apoptosis in human 518A2 cells assessed as DNA fragmentation at 25 uM after 24 hrs by TUNEL based flow cytometry; assay type: functional, cell-based
Outline: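 518A2 melanoma cells treated 24 h; DNA fragmentation detected by TUNEL labelling and quantified by flow cytometry against untreated controls.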

518A2 [15] = assay: Induction of apoptosis in human 518A2 cells assessed as DNA ladder formation at 50 uM after 24 hrs by ethidium bromide staining based agarose gel electrophoresis; assay type: functional, cell-based
518A2 [16] = assay: Binding affinity to tubulin in human 518A2 cells assessed as effect on F-actin cytoskeleton by measuring increase in stress fibres at 10 uM after 24 hrs by phalloidin 488/DAPI staining based fluorescence microscopic analysis; assay type: cell-based; outline: as §8

Chain of ATP-dependent translocase ABCB1 (P08183 whole entry): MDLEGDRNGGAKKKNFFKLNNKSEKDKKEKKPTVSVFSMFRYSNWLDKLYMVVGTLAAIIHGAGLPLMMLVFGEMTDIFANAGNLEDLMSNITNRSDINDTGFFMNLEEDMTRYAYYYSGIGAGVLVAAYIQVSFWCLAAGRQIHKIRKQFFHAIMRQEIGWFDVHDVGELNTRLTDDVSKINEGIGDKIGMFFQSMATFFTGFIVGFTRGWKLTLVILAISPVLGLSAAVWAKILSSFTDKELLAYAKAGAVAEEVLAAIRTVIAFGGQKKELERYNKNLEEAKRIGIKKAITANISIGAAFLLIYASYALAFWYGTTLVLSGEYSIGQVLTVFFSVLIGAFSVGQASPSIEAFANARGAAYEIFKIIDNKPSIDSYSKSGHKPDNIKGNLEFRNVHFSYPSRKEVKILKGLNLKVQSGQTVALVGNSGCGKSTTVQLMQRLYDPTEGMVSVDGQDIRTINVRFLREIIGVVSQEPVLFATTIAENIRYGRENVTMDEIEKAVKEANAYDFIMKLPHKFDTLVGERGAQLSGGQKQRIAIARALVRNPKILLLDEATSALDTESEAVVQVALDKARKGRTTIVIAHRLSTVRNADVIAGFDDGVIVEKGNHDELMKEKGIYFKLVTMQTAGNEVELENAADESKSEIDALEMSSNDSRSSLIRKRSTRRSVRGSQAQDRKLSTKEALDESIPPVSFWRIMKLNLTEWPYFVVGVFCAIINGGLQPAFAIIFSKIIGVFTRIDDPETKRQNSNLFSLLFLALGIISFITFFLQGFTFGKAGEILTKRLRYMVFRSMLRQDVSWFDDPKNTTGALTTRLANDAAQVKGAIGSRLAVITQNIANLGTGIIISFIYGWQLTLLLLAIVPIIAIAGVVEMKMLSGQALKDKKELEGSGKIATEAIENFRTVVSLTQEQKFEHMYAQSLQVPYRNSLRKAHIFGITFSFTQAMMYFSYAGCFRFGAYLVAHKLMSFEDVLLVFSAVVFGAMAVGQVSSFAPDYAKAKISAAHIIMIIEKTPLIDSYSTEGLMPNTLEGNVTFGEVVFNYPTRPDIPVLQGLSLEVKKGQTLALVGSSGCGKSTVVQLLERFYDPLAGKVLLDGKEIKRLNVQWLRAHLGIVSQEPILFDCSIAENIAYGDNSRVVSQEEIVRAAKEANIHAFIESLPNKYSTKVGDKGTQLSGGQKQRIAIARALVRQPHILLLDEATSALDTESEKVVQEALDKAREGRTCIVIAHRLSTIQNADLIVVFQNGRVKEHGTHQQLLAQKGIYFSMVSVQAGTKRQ
Chain of P-gp (ABCB1) (P08183 whole entry): as above

COc1ccc2c3c([nH]c2c1)[C@H](C=C(C)C)N1C(=O)[C@@H]2CCCN2C(=O)[C@@H]1C3 [FUMITREMORGIN]
IC50 [1]: 0.96 µM

COc1cc(/C=C/C(=O)c2ccc3ccccc3c2)cc(I)c1OC
IC50 [2]: 13.3 µM
growth inhibition (GI) (HT-29): Dose-dependent effect
IC50 [3]: 14.4 µM
growth inhibition (GI) (HCT-116): Dose-dependent effect
IC50 [4]: 18.1 µM
growth inhibition (GI) (518A2 [5]): Dose-dependent effect
IC50 [6]: 1.3 µM
growth inhibition (GI) (MCF7/Topo): Dose-dependent effect
IC50 [7]: 10.4 µM
growth inhibition (GI) (PANC-1): Dose-dependent effect
IC50 [8]: 16.5 µM
growth inhibition (GI) (KB-V1/Vbl): Dose-dependent effect
Activity [9]: Active
Activity [10]: Active
IC50 [1]: 7.8 µM
IC50 [11]: > 500 µM
inhibition (Sus scrofa): Active
inhibition (518A2 [12]): Active

COc1cc(C2CC(c3ccc4ccccc4c3)=NN2C(C)=O)cc(Cl)c1OC (configuration not stated)
IC50 [2]: 3.5 µM
growth inhibition (GI) (HT-29): Dose-dependent effect
IC50 [3]: 3.8 µM
growth inhibition (GI) (HCT-116): Dose-dependent effect
IC50 [4]: 4.6 µM
growth inhibition (GI) (518A2 [5]): Dose-dependent effect
IC50 [6]: 2.1 µM
growth inhibition (GI) (MCF7/Topo): Dose-dependent effect
IC50 [7]: 3.1 µM
growth inhibition (GI) (PANC-1): Dose-dependent effect
IC50 [8]: 4.7 µM
growth inhibition (GI) (KB-V1/Vbl): Dose-dependent effect
Activity [9]: Active
Activity [10]: Active
IC50 [1]: 7.4 µM
IC50 [11]: 12.1 µM
selectivity ratio (P-gp (ABCB1)): 4 to 5
inhibition (Sus scrofa): Active
inhibition (518A2 [12]): Active
Activity (518A2 [13]): Active

COc1cc(C2CC(c3ccc4ccccc4c3)=NN2C(C)=O)cc(Br)c1OC (configuration not stated)
IC50 [2]: 2.5 µM
growth inhibition (GI) (HT-29): Dose-dependent effect
IC50 [3]: 2.7 µM
growth inhibition (GI) (HCT-116): Dose-dependent effect
IC50 [4]: 3.8 µM
growth inhibition (GI) (518A2 [5]): Dose-dependent effect
IC50 [6]: 2.6 µM
growth inhibition (GI) (MCF7/Topo): Dose-dependent effect
IC50 [7]: 1.5 µM
growth inhibition (GI) (PANC-1): Dose-dependent effect
IC50 [8]: 2.2 µM
growth inhibition (GI) (KB-V1/Vbl): Dose-dependent effect
Activity [9]: Active
Activity [10]: Active
IC50 [1]: 8.9 µM
IC50 [11]: 12.6 µM
selectivity ratio (P-gp (ABCB1)): 4 to 5

COc1cc(/C=C/C(=O)c2ccc3ccccc3c2)cc(OC)c1OC
IC50 [2]: 28.1 µM
growth inhibition (GI) (HT-29): Dose-dependent effect
IC50 [3]: 13.7 µM
growth inhibition (GI) (HCT-116): Dose-dependent effect
IC50 [4]: 22.9 µM
growth inhibition (GI) (518A2 [5]): Dose-dependent effect
IC50 [6]: 5.6 µM
growth inhibition (GI) (MCF7/Topo): Dose-dependent effect
IC50 [7]: 13.3 µM
growth inhibition (GI) (PANC-1): Dose-dependent effect
IC50 [8]: 13.9 µM
growth inhibition (GI) (KB-V1/Vbl): Dose-dependent effect
Activity [9]: Active
Activity [10]: Active
IC50 [1]: 2.4 µM
IC50 [11]: 13 µM
selectivity ratio (P-gp (ABCB1)): 4 to 5
Activity (518A2 [14]): Active
Activity (518A2 [15]): Active
Activity (518A2 [16]): Active

COc1cc(/C=C/C(=O)c2ccc3ccccc3c2)cc(Cl)c1OC
IC50 [2]: 23.9 µM
growth inhibition (GI) (HT-29): Dose-dependent effect
IC50 [3]: 12.9 µM
growth inhibition (GI) (HCT-116): Dose-dependent effect
IC50 [4]: 16.4 µM
growth inhibition (GI) (518A2 [5]): Dose-dependent effect
IC50 [6]: 1.5 µM
growth inhibition (GI) (MCF7/Topo): Dose-dependent effect
IC50 [7]: 10.3 µM
growth inhibition (GI) (PANC-1): Dose-dependent effect
IC50 [8]: 13.1 µM
growth inhibition (GI) (KB-V1/Vbl): Dose-dependent effect
Activity [9]: Active
Activity [10]: Active
IC50 [1]: 8.7 µM
IC50 [11]: > 500 µM
Activity (518A2 [14]): Active
Activity (518A2 [15]): Active
inhibition (Sus scrofa): Active
inhibition (518A2 [12]): Active
Activity (518A2 [16]): Active

COc1cc(/C=C/C(=O)c2ccc3ccccc3c2)cc(Br)c1OC
IC50 [2]: 22.8 µM
growth inhibition (GI) (HT-29): Dose-dependent effect
IC50 [3]: 11.2 µM
growth inhibition (GI) (HCT-116): Dose-dependent effect
IC50 [4]: 20.2 µM
growth inhibition (GI) (518A2 [5]): Dose-dependent effect
IC50 [6]: 2.3 µM
growth inhibition (GI) (MCF7/Topo): Dose-dependent effect
IC50 [7]: 9.3 µM
growth inhibition (GI) (PANC-1): Dose-dependent effect
IC50 [8]: 10.5 µM
growth inhibition (GI) (KB-V1/Vbl): Dose-dependent effect
Activity [9]: Active
Activity [10]: Active
IC50 [1]: 4.9 µM
IC50 [11]: > 500 µM

COc1cc(C2CC(c3ccc4ccccc4c3)=NN2C(C)=O)cc(I)c1OC (configuration not stated)
IC50 [2]: 2.3 µM
growth inhibition (GI) (HT-29): Dose-dependent effect
IC50 [3]: 1.6 µM
growth inhibition (GI) (HCT-116): Dose-dependent effect
IC50 [4]: 3.8 µM
growth inhibition (GI) (518A2 [5]): Dose-dependent effect
IC50 [6]: 2.5 µM
growth inhibition (GI) (MCF7/Topo): Dose-dependent effect
IC50 [7]: 1.1 µM
growth inhibition (GI) (PANC-1): Dose-dependent effect
IC50 [8]: 1.9 µM
growth inhibition (GI) (KB-V1/Vbl): Dose-dependent effect
Activity [9]: Active
Activity [10]: Active
IC50 [1]: 7.1 µM
IC50 [11]: 16.3 µM
selectivity ratio (P-gp (ABCB1)): 4 to 5
inhibition (Sus scrofa): Active
inhibition (518A2 [12]): Active
